According to ChEMBL document CHEMBL2384952, “Synthesis, antifungal and cytotoxic activities of 2-aryl-3-((piperidin-1-yl)ethyl)thiazolidinones” (Eur J Med Chem, 2013):
In brackets after ≈: the same amount, converted by molar mass.

Experiments:
Vero [1] = assay: Cytotoxicity against African green monkey Vero cells at 197 ug/mL by neutral red dye uptake assay relative to control; assay type: cell-based; settings: chlorocebus sabaeus
Outline: (§1)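 Vero cells (over 99% viable by trypan blue exclusion) were exposed to serial compound dilutions in E-MEM, with fresh E-MEM as negative control, for 72 h at 37 °C, 5% CO2. Cells were then given 3.3 mg/L neutral red for 2 h, and the dye was extracted with 50% ethanol/1% acetic acid. A540 was read, and viability was calculated as treated/control absorbance × 100.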

Papiliotrema laurentii = assay: Antifungal activity against Cryptococcus laurentii after 48 hrs by CLSI M27A3 broth microdilution method; assay type: functional
Outline: (§2)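 Yeasts were kept on Sabouraud dextrose agar and subcultured at 35 °C for at least 2 days. They were suspended in saline to McFarland 0.5 and diluted in RPMI. Ten successive dilutions were made from a 1.6 mg/mL DMSO stock per CLSI broth microdilution, then incubated at 37 °C for 48 h. Growth was read visually against a growth-control well, and MIC is the lowest concentration inhibiting growth.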

Vero [2] = assay: Cytotoxicity against African green monkey Vero cells at 394 ug/mL by neutral red dye uptake assay relative to control; assay type: cell-based; settings: chlorocebus sabaeus; outline: as §1
Rhodotorula = assay: Antifungal activity against Rhodotorula species after 48 hrs by CLSI M27A3 broth microdilution method; assay type: functional; outline: as §2
Vero [3] = assay: Cytotoxicity against African green monkey Vero cells at 1575 ug/mL by neutral red dye uptake assay relative to control; assay type: cell-based; settings: chlorocebus sabaeus; outline: as §1
Trichosporon asahii = assay: Antifungal activity against Trichosporon asahii after 48 hrs by CLSI M27A3 broth microdilution method; assay type: functional; outline: as §2
Vero [4] = assay: Cytotoxicity against African green monkey Vero cells at 3150 ug/mL by neutral red dye uptake assay relative to control; assay type: cell-based; settings: chlorocebus sabaeus; outline: as §1
Geotrichum = assay: Antifungal activity against Geotrichum species after 48 hrs by CLSI M27A3 broth microdilution method; assay type: functional; outline: as §2
Candida albicans = assay: Antifungal activity against Candida albicans after 48 hrs by CLSI M27A3 broth microdilution method; assay type: functional; outline: as §2
Vero [5] = assay: Cytotoxicity against African green monkey Vero cells at 12.3 ug/mL by neutral red dye uptake assay relative to control; assay type: cell-based; settings: chlorocebus sabaeus; outline: as §1
Vero [6] = assay: Cytotoxicity against African green monkey Vero cells at 25 ug/mL by neutral red dye uptake assay relative to control; assay type: cell-based; settings: chlorocebus sabaeus; outline: as §1
Candida parapsilosis = assay: Antifungal activity against Candida parapsilosis after 48 hrs by CLSI M27A3 broth microdilution method; assay type: functional; settings: Lodderomyces parapsilosis; outline: as §2
Vero [7] = assay: Cytotoxicity against African green monkey Vero cells at 787 ug/mL by neutral red dye uptake assay relative to control; assay type: cell-based; settings: chlorocebus sabaeus; outline: as §1
Vero [8] = assay: Cytotoxicity against African green monkey Vero cells at 98 ug/mL by neutral red dye uptake assay relative to control; assay type: cell-based; settings: chlorocebus sabaeus; outline: as §1
Vero [9] = assay: Cytotoxicity against African green monkey Vero cells at 49 ug/mL by neutral red dye uptake assay relative to control; assay type: cell-based; settings: chlorocebus sabaeus; outline: as §1
[10] = test system: Meyerozyma guilliermondii; assay: Antifungal activity against Candida guilliermondii after 48 hrs by CLSI M27A3 broth microdilution method; assay type: functional; outline: as §2

Structure (SMILES)	Cell viability (Vero [1])	MFC (Papiliotrema laurentii)	MIC (Papiliotrema laurentii)	Cell viability (Vero [2])	MFC (Rhodotorula)	MIC (Rhodotorula)	Cell viability (Vero [3])	MFC (Trichosporon asahii)	MIC (Trichosporon asahii)	Cell viability (Vero [4])	MFC (Geotrichum)	MIC (Geotrichum)	MFC (Candida albicans)	MIC (Candida albicans)	Cell viability (Vero [5])	Cell viability (Vero [6])	MFC (Candida parapsilosis)	MIC (Candida parapsilosis)	Cell viability (Vero [7])	Cell viability (Vero [8])	also measured
O=C1CSC(c2ccc([N+](=O)[O-])cc2)N1CCN1CCCCC1 (stereo not drawn)	72%	100 µg/mL (≈ 298 µM)	100 µg/mL (≈ 298 µM)	66%	30 µg/mL (≈ 89.4 µM)	30 µg/mL (≈ 89.4 µM)	15%	100 µg/mL (≈ 298 µM)	100 µg/mL (≈ 298 µM)	10%	50 µg/mL (≈ 149 µM)	50 µg/mL (≈ 149 µM)	62 µg/mL (≈ 185 µM)	62 µg/mL (≈ 185 µM)	100%	100%	100 µg/mL (≈ 298 µM)	100 µg/mL (≈ 298 µM)	21%	87%	Cell viability (Vero [9]): 100%; MFC [10]: 100 µg/mL (≈ 298 µM); MIC [10]: 100 µg/mL (≈ 298 µM)
O=C1CSC(c2ccc(O)cc2)N1CCN1CCCCC1 (stereo not drawn)	87%	100 µg/mL (≈ 326 µM)	100 µg/mL (≈ 326 µM)	76%	25 µg/mL (≈ 81.6 µM)	25 µg/mL (≈ 81.6 µM)	12%	50 µg/mL (≈ 163 µM)	50 µg/mL (≈ 163 µM)	10%	50 µg/mL (≈ 163 µM)	50 µg/mL (≈ 163 µM)	100 µg/mL (≈ 326 µM)	100 µg/mL (≈ 326 µM)	100%	100%	100 µg/mL (≈ 326 µM)	100 µg/mL (≈ 326 µM)	57%	94%	Cell viability (Vero [9]): 96%; MFC [10]: 100 µg/mL (≈ 326 µM); MIC [10]: 100 µg/mL (≈ 326 µM)
O=C1CSC(c2ccccc2F)N1CCN1CCCCC1 (stereo not drawn)	65%	100 µg/mL (≈ 324 µM)	100 µg/mL (≈ 324 µM)	45%	36 µg/mL (≈ 117 µM)	36 µg/mL (≈ 117 µM)	10%	> 400 µg/mL	> 400 µg/mL	10%	> 400 µg/mL	> 400 µg/mL	100 µg/mL (≈ 324 µM)	100 µg/mL (≈ 324 µM)	100%	100%	100 µg/mL (≈ 324 µM)	100 µg/mL (≈ 324 µM)	10%	82%	Cell viability (Vero [9]): 95%; MFC [10]: 133 µg/mL (≈ 431 µM); MIC [10]: 133 µg/mL (≈ 431 µM)
COc1cccc(C2SCC(=O)N2CCN2CCCCC2)c1 (stereo not drawn)	66%	100 µg/mL (≈ 312 µM)	100 µg/mL (≈ 312 µM)	57%	33.5 µg/mL (≈ 105 µM)	33.5 µg/mL (≈ 105 µM)	11%	> 400 µg/mL	> 400 µg/mL	6%	> 400 µg/mL	> 400 µg/mL	100 µg/mL (≈ 312 µM)	100 µg/mL (≈ 312 µM)	100%	97%	100 µg/mL (≈ 312 µM)	100 µg/mL (≈ 312 µM)	19%	84%	Cell viability (Vero [9]): 90%; MFC [10]: 100 µg/mL (≈ 312 µM); MIC [10]: 100 µg/mL (≈ 312 µM)
O=C1CSC(c2cccc(F)c2)N1CCN1CCCCC1 (stereo not drawn)	84%	100 µg/mL (≈ 324 µM)	100 µg/mL (≈ 324 µM)	60%	33.5 µg/mL (≈ 109 µM)	33.5 µg/mL (≈ 109 µM)	17%	> 400 µg/mL	> 400 µg/mL	13%	> 400 µg/mL	> 400 µg/mL	150 µg/mL (≈ 486 µM)	150 µg/mL (≈ 486 µM)	100%	100%	100 µg/mL (≈ 324 µM)	100 µg/mL (≈ 324 µM)	27%	92%	Cell viability (Vero [9]): 97%; MFC [10]: 100 µg/mL (≈ 324 µM); MIC [10]: 100 µg/mL (≈ 324 µM)
O=C1CSC(c2cccc(O)c2)N1CCN1CCCCC1 (stereo not drawn)	100%	100 µg/mL (≈ 326 µM)	100 µg/mL (≈ 326 µM)	100%	33.5 µg/mL (≈ 109 µM)	33.5 µg/mL (≈ 109 µM)	13%	> 400 µg/mL	> 400 µg/mL	11%	> 400 µg/mL	> 400 µg/mL	81 µg/mL (≈ 264 µM)	81 µg/mL (≈ 264 µM)	100%	100%	67 µg/mL (≈ 219 µM)	67 µg/mL (≈ 219 µM)	60%	100%	Cell viability (Vero [9]): 100%; MFC [10]: 100 µg/mL (≈ 326 µM); MIC [10]: 100 µg/mL (≈ 326 µM)
